Rows were chosen to be rich in hits. Some 2.6% of all compounds tested hit in one or more screens of this group.
MC4R antagonist = antagonists of human melanocortin 4 receptor (MC4R); MC4R-expressing cells, MTII-stimulated cAMP, LANCE TR-FRET; inhibition, % at 6.5 µM; 360,000 compounds, 0.48% hits; P32245;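 active means inhibition above its plate's cutoff, the mean of tested wells on that plate plus 3 SD, cut at about 29% in these data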
Target sequence (P32245 whole entry, looked up): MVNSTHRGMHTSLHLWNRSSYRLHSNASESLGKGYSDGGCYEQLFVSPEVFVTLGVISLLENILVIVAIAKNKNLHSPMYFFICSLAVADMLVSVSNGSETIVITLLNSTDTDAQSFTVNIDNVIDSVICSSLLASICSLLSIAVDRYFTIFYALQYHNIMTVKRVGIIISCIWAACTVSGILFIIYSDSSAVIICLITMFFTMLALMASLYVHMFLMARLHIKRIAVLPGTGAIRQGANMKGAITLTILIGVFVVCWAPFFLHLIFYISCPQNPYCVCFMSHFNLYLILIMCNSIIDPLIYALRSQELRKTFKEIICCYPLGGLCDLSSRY
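Test system: U2OS cells stably expressing human melanocortin 4 receptor (MC4R); also added: Melanotan II challenge; compound: 6.5 µM single dose; timing: 30-min compound preincubation, 1-h Melanotan II challenge, 1-h detection, room temperature; signal: Eu-cAMP/anti-cAMP TR-FRET, emission 671 nm; repeats: one well per compound, no replicates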
T cell modulator = T cell immune modulators affecting CD8 T cell-vesicle binding; 330,000 compounds, 0.068% hits; 2C CD8+ T cell-vesicle binding, flow cytometry; active compounds read low; AID 2052; response (vesicle binding), % at 7 µM;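 active means response, share of CD8 T cells binding vesicles, and their 90th percentile fluorescence all below set limits, cut at about 80% in these data, passing the limit was not always enough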;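 further: values below 100% mean blocked vesicle binding to the CD8+ T cells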
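Read-out – percent CD8+ FL2 mean versus row control · System – murine 2C transgenic CD8+ T lymphocytes · Times – 1.5 h cell–vesicle binding at 37 °C, then 20 min icy labelling · Control set – naked vesicles low, QL9 vesicles with vehicle high · Detection – cytometric PE anti-B7-1 and Alexa647 anti-CD8 signals after 1% paraformaldehyde fixation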
Exocytosis inh = lytic granule exocytosis inhibition; TALL-104 LAMP-1 surface exposure, flow cytometry; cells stimulated with thapsigargin and PMA; inhibition, % at 10 µM; 360,000 compounds, 0.66% hits; AID 651702;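 active means inhibition above about 55%, limit read from the data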
EP2 antag = inhibitors of human EP2 prostaglandin E2 receptor | P43116 | C6 glioma cells expressing human EP2, cAMP TR-FRET; cells stimulated with saturating PGE2 | inhibition, % at 25 µM | 260,000 compounds, 0.52% hits | AID 1422;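 active means percent inhibition above 40 after rounding to a whole number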;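 further: rat C6 glioma host cells with rolipram phosphodiesterase inhibitor present; the protocol text gives 20 µM as final concentration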
Target sequence (P43116 whole entry, looked up): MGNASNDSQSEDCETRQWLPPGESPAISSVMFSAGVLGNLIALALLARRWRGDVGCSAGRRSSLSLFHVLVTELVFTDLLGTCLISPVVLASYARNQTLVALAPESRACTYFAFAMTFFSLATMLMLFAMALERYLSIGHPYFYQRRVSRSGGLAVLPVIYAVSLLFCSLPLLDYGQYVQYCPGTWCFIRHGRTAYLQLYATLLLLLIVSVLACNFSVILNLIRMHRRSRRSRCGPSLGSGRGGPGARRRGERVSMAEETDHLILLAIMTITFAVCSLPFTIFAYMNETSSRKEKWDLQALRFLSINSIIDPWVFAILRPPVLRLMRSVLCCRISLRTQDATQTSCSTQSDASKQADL
MC4R ag barr = activates human MC4R beta-arrestin recruitment | activation, % at 8.9 µM | 360,000 compounds, 0.98% hits | P32245 | U2OS MC4R beta-arrestin complementation, luminescence; percent of melanotan II response, DMSO zero | AID 540308;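 active means activation above a per-plate cutoff, the mean activation of sample wells on that plate plus 3 SD, cut at about 8% in these data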
EP2 mod = modulators of human EP2 prostaglandin E2 receptor. EP2-expressing cells, cAMP HTRF FRET, PGE2 co-stimulation. induction, % at 25 µM. 260,000 compounds, 0.83% hits;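 active means compounds whose cAMP rise, as percent of the full-agonist control response, exceeds 60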;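 further: rat C6 glioma line stably carrying human EP2 under a CMV promoter; the protocol text gives 20 µM as final concentration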
Hits are given with their value; ! = repeats disagree.

Results for O=c1c(Cl)c(N2CCN(c3ccccc3)CC2)cnn1C12CC3CC(CC(C3)C1)C2 ?
MC4R antagonist: inactive; T cell modulator: inactive; Exocytosis inh: inactive; EP2 antag: inactive; MC4R ag barr: inactive; EP2 mod: inactive

What do the screens show for `Cc1cc(C)n(-c2nc3ccccc3c(=O)n2OCC(N)=O)n1`?
MC4R antagonist: inactive; T cell modulator: inactive; Exocytosis inh: inactive; EP2 antag: inactive; MC4R ag barr: inactive; EP2 mod: inactive

How did COc1cc(C(=O)Nc2nc3ccc(S(C)(=O)=O)cc3s2)cc(OC)c1C do in these assays?
MC4R antagonist: inactive; T cell modulator: inactive; Exocytosis inh: inactive; EP2 antag: inactive; MC4R ag barr: 19; EP2 mod: inactive

Results for O=C(CSc1nnc(NC(=O)C2CCCCC2)s1)NCc1ccco1 ?
MC4R antagonist: inactive; T cell modulator: inactive; Exocytosis inh: inactive; EP2 antag: inactive; MC4R ag barr: inactive; EP2 mod: inactive

What do the screens show for `C[n+]1cc2c3c(ccc2c2ccc4cc5c(cc4c21)OCO5)OCO3`?
EP2 antag: 118; EP2 mod: inactive

Results for CCn1c(=O)c(C(=O)NCc2cccnc2)c(O)c2ccccc21 ?
MC4R antagonist: inactive; T cell modulator: inactive; Exocytosis inh: inactive; EP2 antag: inactive; MC4R ag barr: inactive; EP2 mod: 65

What do the screens show for `CCN(CC)CCCN=C1N[C@@H](c2ccccc2)C(C(=O)OC)=C(C)N1CC`?
MC4R antagonist: inactive; T cell modulator: inactive; Exocytosis inh: inactive; MC4R ag barr: inactive

Results for CC(C)(C)C(=O)/C=c1\s/c(=C\c2ccc(-c3ccc([N+](=O)[O-])cc3)o2)c(=O)n1CC(=O)NC(N)=O ?
MC4R antagonist: inactive; T cell modulator: inactive; Exocytosis inh: 58.3; EP2 antag: inactive; MC4R ag barr: inactive; EP2 mod: inactive

What do the screens show for `CCOC(=O)C1CCCN(Cc2c(Cl)cccc2Cl)C1` (configuration not stated)?
MC4R antagonist: inactive; T cell modulator: inactive; Exocytosis inh: inactive; EP2 antag: inactive; MC4R ag barr: inactive; EP2 mod: 61

What do the screens show for `O=c1c2ccccc2nc2n1C(CSc1ccc(F)cc1)CS2` (configuration not stated)?
MC4R antagonist: inactive; T cell modulator: inactive; Exocytosis inh: inactive; EP2 antag: inactive; MC4R ag barr: inactive; EP2 mod: inactive

What do the screens show for `CCNC(=S)/N=C(/Nc1ccc(OC)cc1)Nc1nc(C)cc(C)n1`?
MC4R antagonist: inactive; T cell modulator: inactive; Exocytosis inh: inactive; EP2 antag: inactive; MC4R ag barr: inactive; EP2 mod: inactive

How did N#[N+]c1ccc(Nc2ccccc2)cc1 do in these assays?
EP2 antag: 42.6; EP2 mod: inactive

How did O=C(Nc1ccc(CN2CCOCC2)cc1)c1ccc(Cl)cc1 do in these assays?
MC4R antagonist: inactive; T cell modulator: inactive; Exocytosis inh: inactive; MC4R ag barr: inactive

Results for C/C(N)=C(/C#N)C(=O)COC(=O)c1cc(-c2ccc(Br)cc2)nc2ccccc12 ?
MC4R antagonist: inactive; T cell modulator: inactive; Exocytosis inh: inactive; EP2 antag: inactive; MC4R ag barr: 8.4!; EP2 mod: inactive

What do the screens show for `CCCCC(=O)Nc1nnc(S(=O)(=O)N(CC)c2ccc(OC)cc2)s1`?
MC4R antagonist: inactive; T cell modulator: inactive; Exocytosis inh: inactive; MC4R ag barr: inactive

What do the screens show for `COc1ccc(O)c(C2=Nc3ccccc3N=C(c3ccco3)C2)c1`?
MC4R antagonist: inactive; T cell modulator: inactive; Exocytosis inh: inactive; EP2 antag: inactive; MC4R ag barr: inactive; EP2 mod: inactive

What do the screens show for `COc1ccccc1C(CCNCc1ccccc1)c1ccc(OC(C)C)cc1` (configuration not stated)?
MC4R antagonist: inactive; T cell modulator: inactive; Exocytosis inh: inactive; MC4R ag barr: 9.0

How did COc1ccc(OC)c(NC(=O)c2c(NC(=O)CNCc3ccco3)sc3c2CCC3)c1 do in these assays?
MC4R antagonist: inactive; T cell modulator: inactive; Exocytosis inh: inactive; EP2 antag: inactive; MC4R ag barr: 9.2; EP2 mod: inactive

What do the screens show for `CC1CC(C)CN(S(=O)(=O)c2ccc(Cl)cc2)C1` (configuration not stated)?
MC4R antagonist: inactive; T cell modulator: inactive; Exocytosis inh: inactive; MC4R ag barr: 9.2

Results for CCOC(=O)c1c(-c2ccccc2)csc1NC(=O)C1CCCO1 (configuration not stated) ?
MC4R antagonist: inactive; T cell modulator: inactive; Exocytosis inh: inactive; EP2 antag: inactive; MC4R ag barr: inactive; EP2 mod: 64.3!

What do the screens show for `COC(=O)CCCC1=CC2=CC(=O)C(C)(OC(=O)c3cccs3)C(=O)C2=CO1` (configuration not stated)?
EP2 antag: inactive

How did CCOC(=O)c1c(NC(=S)Nc2ccc(Cl)cc2)sc(C)c1C do in these assays?
MC4R antagonist: inactive; Exocytosis inh: inactive; MC4R ag barr: inactive; EP2 mod: inactive

What do the screens show for `CC(C)(C)n1nnnc1C(c1ccc(C(F)(F)F)cc1)N(Cc1ccccc1)Cc1ccco1` (configuration not stated)?
MC4R antagonist: inactive; T cell modulator: inactive; Exocytosis inh: inactive; MC4R ag barr: inactive; EP2 mod: inactive

What do the screens show for `Cc1ccc(C)c(N2CCN(Cc3nnnn3C3CCCCC3)CC2)c1`?
MC4R antagonist: inactive; T cell modulator: inactive; Exocytosis inh: inactive; EP2 antag: inactive; MC4R ag barr: inactive; EP2 mod: 61!

Results for O=C(NCc1cccnc1)C(=O)Nc1nccs1 ?
T cell modulator: inactive; EP2 antag: inactive; EP2 mod: inactive

Results for COc1ccc2[nH]c3c(=O)n(/N=C/[C@H]4C(C)C=C(C)CC4C)c(=O)[nH]c3c2c1 (some centres not stated) ?
MC4R antagonist: inactive; T cell modulator: inactive; Exocytosis inh: inactive; EP2 antag: inactive; MC4R ag barr: 8.3; EP2 mod: inactive

Results for Oc1ccc(Cl)cc1C1=Nc2ccccc2N=C(c2ccco2)C1 ?
MC4R antagonist: inactive; T cell modulator: inactive; Exocytosis inh: inactive; EP2 antag: inactive; MC4R ag barr: 9.0; EP2 mod: inactive

What do the screens show for `O=[N+]([O-])c1c(Nc2ccccn2)cc(Cl)c2nonc12`?
MC4R antagonist: inactive; T cell modulator: inactive; Exocytosis inh: 97.0; EP2 antag: 56.5; MC4R ag barr: inactive; EP2 mod: inactive

What do the screens show for `O=C(OC1CCOC1=O)c1ccc(S(=O)(=O)N2CCCCCC2)cc1` (configuration not stated)?
MC4R antagonist: inactive; T cell modulator: inactive; Exocytosis inh: inactive; EP2 antag: inactive; MC4R ag barr: inactive; EP2 mod: inactive

What do the screens show for `CN(C)c1ccc(C=c2c3ccccc3n3c2c2c([n+]3C)CCCC2)cc1`?
MC4R antagonist: inactive; Exocytosis inh: 70.2; MC4R ag barr: inactive

Results for COC(=O)CSc1nc2ccc(NC(=O)CSc3nnnn3Cc3ccccc3)cc2s1 ?
MC4R antagonist: inactive; T cell modulator: inactive; Exocytosis inh: inactive; EP2 antag: 48; MC4R ag barr: inactive; EP2 mod: inactive

Source: PubChem BioAssay (several laboratories)
